Assay results published in ChEMBL document CHEMBL1122622, “Carbocyclic analogues of xylofuranosylpurine nucleosides. Synthesis and antitumor activity” (J Med Chem, 1984).
Active and inactive are the calls of the source. No cut-off for these calls is given here.

Test system: Mus musculus
Assay: Compound was tested for antileukemic activity in P388 leukemia mice when administered a dose of 100 mg/kg/day; IA means inactive
Format: functional, organism-based
Method in brief: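 BDF1 male mice, eight per group, implanted ip with 10⁶ P388 leukemia cells. Drug given ip in 0.5 mL saline. Schedules varied between groups; the 100 mg/kg/day regimen was dosed qd 1-9.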

Nc1ncnc2c1ncn2[C@@H]1C[C@H](CO)[C@@H](O)[C@H]1O
Activity: inactive
